Screening results as filed in PubChem.
In the library only some 4.3% were active in any assay of this set; here they are far more common.
ALR inh – human ALR oxidase inhibition via reduced H2O2 | P55789 | 290,000 tested, 3.8% active | purified ALR, DTT oxidation, H2O2 HRP-luminol luminescence | inhibition, % (concentration not given with the values);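 active = mean replicate inhibition above about 79%, with every replicate also reaching it, limit read from the data; inconclusive = only one of the two criteria met; inactive = mean below limit and not every replicate reaching it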
CAL PDZ FP-1 – inhibitors of human CAL PDZ peptide binding; Q9HD26; purified CAL PDZ, TMR-peptide fluorescence polarization, 1 h; inhibition, % at 24.9 µM; 300,000 tested, 0.92% active;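 active = mean inhibition of at least 30% with at least half of replicates also reaching 30%; inconclusive = no clear call, values can overlap the other calls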
CAL PDZ FP-2 – blocks peptide binding to human CAL PDZ domain | inhibition, % at 20 µM | purified CAL PDZ, TMR-peptide fluorescence polarization, 1 h | 330,000 tested, 0.02% active;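 active = highest replicate inhibition of at least 40%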
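System: tagged CAL PDZ domain. Schedule: 1 h room-temperature incubation prior to read. Signal: fluorescence polarization (mP). Measure: percent inhibition from loss of millipolarization.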
DYRK1A inh – blocks rat Dyrk1A kinase activity. Q63470. ADP-Glo luminescence, NFATc1 peptide. inhibition, % at 12.5 µM. 310,000 tested, 0.43% active. AID 504441; in the data active = inhibition above about 50%
Rtt109 Vps75 – C. albicans Rtt109 histone acetyltransferase inhibition; inhibition, % at 34.9 µM; purified Rtt109/Vps75, ThioGlo CoA-SH fluorescence, 4 h; 330,000 tested, 0.16% active; Q5AAJ8;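 active = inhibition of at least 50% in every replicate; inconclusive = best replicate reaches 50% inhibition but some replicates fall short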
Target sequence (Q5AAJ8 whole entry, looked up): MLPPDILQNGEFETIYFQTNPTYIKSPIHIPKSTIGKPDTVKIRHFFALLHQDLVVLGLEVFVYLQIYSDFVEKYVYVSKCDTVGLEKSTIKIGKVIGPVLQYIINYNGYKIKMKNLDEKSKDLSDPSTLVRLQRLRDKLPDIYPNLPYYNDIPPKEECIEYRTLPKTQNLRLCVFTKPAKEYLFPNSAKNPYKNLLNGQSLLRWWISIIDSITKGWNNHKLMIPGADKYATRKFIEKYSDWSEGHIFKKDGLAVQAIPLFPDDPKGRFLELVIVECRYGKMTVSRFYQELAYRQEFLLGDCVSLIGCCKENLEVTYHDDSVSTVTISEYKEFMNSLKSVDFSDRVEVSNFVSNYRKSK
Dyrk1A artifact – counter-screen for Dyrk1A inhibitors: ADP-Glo luciferase artifacts. 1,300 tested, under 10 active. shares compounds with DYRK1A inh. ADP-Glo luciferase artifact assay, no Dyrk1A, luminescence. AID 588348. AC50, µM (series often up to 12 µM);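 active = fitted half-maximal dose AC50 no more than ten times the top valid tested dose, with luminescence dropping as dose rises; inconclusive = poor fit, or flat fit with 30 to 70% inhibition; inactive = the rest, signal increases included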
Large screens that a line does not name were inactive (follow-up assays come after a bar, where shown).

CN1CCN(Cc2cn(C)c3ccccc23)CC1CCO (centres undefined)	none (no result: ALR inh)
c1ccc2c(c1)[nH]c1cnccc12	DYRK1A inh 69.0 (no result: ALR inh) | Dyrk1A artifact inactive
Cc1c(C(=O)N2CCC3(CC2)OCCO3)sc2ncnc(N3CCc4ccccc4C3)c12	none (no result: Rtt109 Vps75)
COC(=O)C1=C(c2ccc(F)cc2OCc2ccccc2)C[C@@H]2CC[C@H]1N2C(=O)NCc1ccccc1	DYRK1A inh 51.7 | Dyrk1A artifact inactive
O=c1cccc2n1CC1CC2CN(c2ncnc3c2cnn3-c2ccccc2)C1 (centres undefined)	none (no result: CAL PDZ FP-1)
N/C(=N\N=C/c1ccc(-c2ccc(O)c(C(=O)O)c2)o1)N[N+](=O)[O-]	DYRK1A inh 83.0 (no result: CAL PDZ FP-1) | Dyrk1A artifact inactive
CC(C)OCC(O)CN1CC2C[C@@H](C1)Cn1c2cccc1=O (some centres undefined)	none
CN1CCN(c2ccc(N)c(N3CCN(C)CC3)c2)CC1	none (no result: ALR inh)
C/C=C1/CN2[C@@H]3C4CO[C@@H]3c3c([nH]c5cc(OC)ccc35)[C@@H]2CC14 (some centres undefined)	none
Clc1ccc2c(c1)C(c1ccccc1Cl)=NCc1nnc(N3CCN(CCSc4ccccc4)CC3)n1-2	DYRK1A inh 58.4 | Dyrk1A artifact inactive
COc1cc2ccc(=O)oc2c2ccoc12	DYRK1A inh 58.5 | Dyrk1A artifact inactive
CN1CCc2cc3c(c4c2C1Cc1ccccc1-4)OCO3 (centres undefined)	DYRK1A inh 67.5 | Dyrk1A artifact inactive
Cc1nccc2c1[nH]c1ccccc12	DYRK1A inh 76.5 | Dyrk1A artifact inactive
COC(=O)C1=C(c2ccc(Cl)c(C(F)(F)F)c2)C[C@@H]2CC[C@H]1N2C(=O)NCCOc1ccc(OC)cc1	DYRK1A inh 57.0 | Dyrk1A artifact inactive
OC[C@H]1O[C@@H](n2cnc3cc(Cl)c(Cl)cc32)[C@H](O)[C@@H]1O	DYRK1A inh 74.0 | Dyrk1A artifact inactive
CCc1nccc2c1[nH]c1ccccc12	DYRK1A inh 58.8 | Dyrk1A artifact inactive
CCCCCCN1CCN(c2ccc(Cl)cc2)CC1	none
CCc1ccc(-n2c(O)c(C(C)=O)c(=O)[nH]c2=O)cc1 (tested in a mixture with another compound)	none
COc1ccc2c(c1)/C(=C/c1cnc[nH]1)C(=O)N2	DYRK1A inh 82.7 | Dyrk1A artifact inactive
N#C/C(=C\c1ccc(O)cc1)C(=O)O	DYRK1A inh 76.3 (no result: ALR inh) | Dyrk1A artifact inactive
COC(=O)C1=C(c2ccc(F)cc2OCc2ccccc2)C[C@@H]2CC[C@H]1N2C(=O)NCC1CC1	none
Cc1c2ccncc2c(C)c2c1[nH]c1ccccc12	DYRK1A inh 86.8 | Dyrk1A artifact inactive
CN1CCc2nc3sc(C#N)c(N)c3c(-c3cccs3)c2C1	DYRK1A inh 51.3 (no result: CAL PDZ FP-1) | Dyrk1A artifact inactive
COc1ccc2c3c([nH]c2c1)C(C)NCC3 (centres undefined)	DYRK1A inh 74.2 | Dyrk1A artifact inactive
Nc1ncn[nH]1	none
COc1ccc2[nH]c3c(c2c1)CCNC3C (centres undefined)	none
Cc1ccccc1-n1c(O)c(/C=C2/C(c3ccccc3)=Nc3ccccc32)c(=O)[nH]c1=O	none
C=C(COC(=O)CCC(=O)O)CC1CC(O)[C@]2(C)OC3CC4OC5C[C@]6(C)O[C@]7(C)CCC8OC9C[C@]%10(C)OC%11C(C)=CC(=O)OC%11CC%10OC9C[C@@H](C)C8OC7CC6O[C@]5(C)C/C=C\C4OC3CC2O1 (some centres undefined)	Rtt109 Vps75 inconclusive
N=C1c2ccccc2CN1CC(=O)c1ccccc1	none
COc1cc2c(cc1O)C[C@H]1c3c(cc(O)c(OC)c3-2)CCN1C	ALR inh 98.1, DYRK1A inh 70.7 | Dyrk1A artifact inactive
O=C1NC(=S)NC(=O)C1=Cc1ccc(Br)s1	none
Clc1ccc2c(c1)C(c1ccccc1Cl)=NCc1nnc(N3CCN(CCOc4ccccc4)CC3)n1-2	none (no result: CAL PDZ FP-1)
Cc1cccc(-n2c(O)c(/C=C3/C(c4ccccc4)=Nc4ccccc43)c(=O)[nH]c2=O)c1	DYRK1A inh 60.0 | Dyrk1A artifact inactive
COc1cccc(C2(O)CCN(CC(=O)Nc3nc(C)cs3)CC2)c1	none (no result: Rtt109 Vps75)
